Cytotoxicity data for 97 compounds are collected here from ChEMBL document CHEMBL4513216, “Probing the Open Global Health Chemical Diversity Library for Multistage-Active Starting Points for Next-Generation Antimalarials” (ACS Infect Dis, 2020).

A short description of this series: Toxicity liver stage against HepG2, at 10uM. It is filed as cell-based. Also on record: test concentration 10 uM, cell line HepG2-A16-CD81EGFP. The settings on record: human, HepG2-A16-CD81EGFP cells; read-out: INHIBITION
The essentials:
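Uninfected HepG2-A16-CD81EGFP cells, 3 × 10^3 per well, 1536-well, plated on prespotted compound at 10 μM final, parasite-free screening media added to match infected plates; puromycin 10 μM positive, DMSO 0.5% negative; run in parallel with 48 h PbLuc assay at 37 °C, 5% CO2; viability by CellTiter-Glo luminescence, normalized to controls.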

Regarding `O=C(c1cccc(F)c1)N1C[C@H]2CCCC(OCc3cccnc3)[C@H]2C1` (some centres not stated), the cytotoxicity at 10 µM was found to be 8.21%.
As for `CC(C)S(=O)(=O)NC(=O)CC(c1ccccc1)C(F)(F)F` (configuration not stated), the figure is -43.9%; as for `CNC(=O)C1CN(C)CCN(CCCOc2ccccc2F)C1` (configuration not stated), -1%.
As for `CCO[C@H]1C[C@@H](O)C12CCN(S(=O)(=O)c1ccccc1OC)CC2`, the figure is 2.01%.
On to `CC1=C(c2ccc(Cl)cc2)S(=O)(=O)N=C1N1CCc2ccccc21`, for which the cytotoxicity at 10 µM was -17.1%.
As for `Brc1cc2c(cc1CN1CCC(N3CCCCC3)CC1)OCCO2`, the figure is 50.1%; as for `O=C(c1nc(=O)[nH][nH]1)N1CCCN(CC2CCCCC2)CC1`, -12.9%; as for `CC(C)c1nnc(NCc2ccsc2)o1`, -0.19%.
To `Cc1nc(O)cc(CN2C[C@H](NC(=O)C3CCC3)[C@@H](C3CC3)C2)n1` belongs 0.675%; to `COC(=O)C(NC(=O)C(C)C)c1cc(F)ccc1F` (configuration not stated), -4.53%; to `Cc1ccc(-c2nc(CN3CCn4c(C)nnc4C3)co2)cc1`, -8.03%.
With `CCc1cnc(N2CCN(Cc3ccon3)CC2)s1`, the cytotoxicity at 10 µM came to 1.16%.
As for `CNC(=O)[C@@H]1C[C@@H](NC(=O)CSc2ccccc2)CN1C1CCOCC1`, the figure is 2.14%; as for `Cc1cccc(S(=O)(=O)N2Cc3nccn3CC(CN(C)C)C2)c1` (configuration not stated), -105%; as for `Cn1cc(C2CCCN2C(=O)Cc2n[nH]c3ccccc23)cn1` (configuration not stated), 2.56%.
As for `CCOCC1CN(C(=O)c2cccnc2)Cc2cnn(C)c21` (configuration not stated), the figure is -1.28%.
Consider `Cc1cc(C)n(CC2CCCN2C(=O)c2cnc3n[nH]c(C)c3c2)n1` (configuration not stated), for which the cytotoxicity at 10 µM was -2.61%.
As for `Cc1nc(C2CCCN(C(=O)c3csc(C)n3)C2)no1` (configuration not stated), the figure is 7.04%.
With `CC(C)CCN1CCc2nc(N3CCOCC3)nc(NC(C)C)c2C1`, the cytotoxicity at 10 µM is -113%.
`O=C(Cc1ccc(F)c(Br)c1)N1CCN(CCO)CC1`: the cytotoxicity at 10 µM is -11.5%.
To `Cc1cc(NCCc2nnc(N)s2)nc(-c2ccccc2)n1` belongs 6.9%; to `COCc1cn(C2CCN(CCC(C)c3ccccc3)CC2)nn1` (configuration not stated), 6.39%.
As for `CC(C)OCc1noc(C2CCCOC2)n1` (configuration not stated), the figure is 5.31%; as for `O=C1O[C@@H]2CN(Cc3cc4ccccc4o3)C[C@@H]2N1Cc1ccccn1`, 5.16%; as for `Cc1cc(C2CCCN2C(=O)CN2C(=O)OC(C)(C)C2=O)on1` (configuration not stated), -14.1%.
As for `CN(C)CCOCc1cncc2c1CCN(Cc1ccccn1)C2`, the figure is 2.2%; as for `NC(=O)C1CCCN1CCCc1ccc(Cl)cc1` (configuration not stated), 5.39%.
Regarding `CN1CCCC(c2nccnc2-c2cccc(C(F)(F)F)c2)C1` (configuration not stated), the cytotoxicity at 10 µM worked out at 7.75%.
As for `CCC/C=C/c1ccc(CN2CCCC2)cn1`, the figure is -16.1%; as for `Cc1cc(C)cc(OCC(O)CN2CCN(c3nccs3)CC2)c1` (configuration not stated), -7.32%; as for `CCc1nnc(NC(=O)c2c3c(nn2C2CCS(=O)(=O)C2)CCC3)s1` (configuration not stated), -4.28%.
To `CC(C)c1noc(C(C)S(=O)(=O)Cc2nc(C3CC3)no2)n1` (configuration not stated) belongs -0.828%.
To `COc1ncccc1N(C)C(=O)Cn1cc(-c2ccccc2)nn1` belongs -1.11%.
Take `CC(C)c1nnc2n1CCN(C(=O)c1ccc3c(c1)COC3)C2`: the cytotoxicity at 10 µM is -6.22%.
To `CNc1cc(N2CCCC2CNCc2ccc(C)o2)ncn1` (configuration not stated) belongs -2.69%; to `O=S(=O)(C1CC1)N1CC[C@]2(C[C@@H](Oc3ccccn3)CO2)C1`, -10.4%.
As for `Cc1cc(C)n(Cc2cc(C(=O)N3CCCCC3c3nccs3)n[nH]2)n1` (configuration not stated), the figure is 13.8%; as for `Cn1c(=O)c2c(n3ncnc13)NC(=O)CC2c1ccc(F)cc1` (configuration not stated), 5.64%.
To `CCN(CC)Cc1cc(=O)n2c(n1)CN(C(=O)c1ccnnc1)CCC2` belongs 6.66%; to `Cc1nc(C)c(CCNC(Cc2ccncc2)C(F)(F)F)s1` (configuration not stated), -4.96%.
`CCOCc1ncn2c1CN(S(=O)(=O)c1ccc(C)cc1)CC2`: the cytotoxicity at 10 µM was -0.602%.
To `COCC(Nc1ncnc2c1CCNCC2)c1ccccn1` (configuration not stated) belongs 0.565%.
With `CC(C)c1nc(C2CCCN(c3nccc(N4CCCC4)n3)C2)no1` (configuration not stated), the cytotoxicity at 10 µM amounted to 27.6%.
To `Cc1cnn(CCNCc2csc(-c3cccs3)n2)c1` belongs -9.91%.
To `O=C(NC1CCN(c2nccs2)CC1)c1cccs1` belongs 4.17%; to `CC(C)N1Cc2cccc(NCC(=O)N(C)C3CCCCC3)c2C1`, 4.83%.
As for `CC(C)=CCCC1(C)CCC(=O)N(CCc2nc(N)cc(O)n2)C1` (configuration not stated), the figure is 0.361%; as for `COc1ccc(-c2cnc3c(c2)CN(C2CC2)C(=O)CCN3)cc1`, 4.09%.
With `Cn1cc(C(C)(O)CNc2ccccn2)cn1` (configuration not stated), the cytotoxicity at 10 µM is -43.6%.
To `O=C(NCC1CCCO1)c1ccc(S(=O)(=O)NCCc2cn[nH]c2)cc1` (configuration not stated) belongs 5.5%; to `c1cc(C2CCN(c3cnccn3)CC2)ncn1`, 2.64%; to `CC(C)C(=O)Nc1ccc(Oc2ccc3c(c2)OCO3)nc1`, -12.4%.
To `CC(c1ccccn1)N(C)Cc1cc2cc3c(cc2[nH]c1=O)OCO3` (configuration not stated) belongs 11.7%; to `CN1CCCCC1CCC(=O)NCCSc1cnn[nH]1` (configuration not stated), 0.00194%.
To `CC(C)(O)CN1CCN(C(=O)COCC(F)(F)F)CC1` belongs -12.9%; to `Cc1ccc2c(c1)SCC(=O)N2CC(=O)N1CCC[C@H]1c1nc(C)no1`, 7.95%.
With `O=C(C1CCS(=O)(=O)CC1)N1CCC(c2ccc(F)cc2)C1` (configuration not stated), the cytotoxicity at 10 µM was -60.1%.
To `CCn1cnnc1CNC(=O)c1ccc(Br)cc1F` belongs -18.2%; to `COc1ccc(NC(=O)c2nc3ccccc3n(C)c2=O)c(OC)c1`, 0.37%.
As for `CCC(CO)N(Cc1ccco1)C(=O)c1ccccc1NC` (configuration not stated), the figure is 2.1%; as for `COc1ccccc1C1Cn2c(C)cnc2CN1Cc1c[nH]nc1C` (configuration not stated), 2.79%.
With `COc1ccc(CNCC(C)Oc2ccccn2)cc1Br` (configuration not stated), the cytotoxicity at 10 µM is -10.2%.
Regarding `Cc1cc(-c2cnn(CCNC(=O)C3CCCO3)c2C2CC2)on1` (configuration not stated), the cytotoxicity at 10 µM is -4.07%.
To `CCC(=O)N1CCN(c2ncnc3c(C)nn(C)c23)CC1` belongs -1.43%.
As for `O=C(Nc1cnccn1)[C@@H]1COC[C@H]2CN(C3CCCC3)C[C@H]21`, the figure is -21.9%; as for `Cc1nc(-c2cc(C(=O)N3CCCN(C)CC3)c3ccccn23)cn1C`, 5.59%; as for `O=C1[C@H]2CN(Cc3ccoc3)C[C@H]2CN1Cc1cccnc1`, -76.5%.
As for `COc1cc(N2C[C@H](C(=O)NCC3CC3)[C@@H]3CCO[C@@H]3C2)ncn1`, the figure is 2.87%; as for `Cc1noc(C)c1CNS(=O)(=O)N(C)Cc1ccccc1Br`, 17.8%.
As to `Cc1cc(CN[C@H](C(N)=O)[C@@H](C)O)c(C)s1`, the cytotoxicity at 10 µM came out at 9.5%.
As for `Cc1cc(C)n(CC2CCCN2C(=O)c2cccc3c2OCO3)n1` (configuration not stated), the figure is -15.7%.
To `CCn1cc(CN2C[C@@H]3CCCN3C[C@@H]2CCSC)cn1` belongs -13.9%; to `CC(=O)N1CCCC1c1nccnc1Nc1ncccn1` (configuration not stated), -1.2%.
Regarding `CCCNC(=O)c1ccc2c(OC)n(C)nc2c1`, the cytotoxicity at 10 µM was found to be 1.56%.
As for `CC(C(=O)Nc1ccc2ccccc2c1)N1CCC(n2ccnc2)CC1` (configuration not stated), the figure is -4%; as for `Cc1cnn(C2CN(CC(=O)NCCc3ccccc3)C2)c1`, -0.956%.
To `Cc1nc(NC(=O)NC2CC(=O)N(C)C2)nn1C` (configuration not stated) belongs -12.2%; to `CC(C)c1nc2c(n1C)CCN(CC(=O)NCc1ccccn1)C2`, -8.52%.
To `CCN(CCNC(=O)c1cccnc1OCCOC)C1CC1` belongs -0.966%; to `CNS(=O)(=O)c1cnccc1N1CCN(C(C)C)CC1`, -2.02%; to `Cn1ccc(CN2CCC(CO)CC2)cc1=O`, 5.1%.
Turning to `CS(=O)(=O)NC(=O)c1ccn(-c2ccccc2Cl)n1`, the cytotoxicity at 10 µM was -4.27%.
To `Cn1ccc(C(=O)Nc2nnc(-c3ccccn3)[nH]2)cc1=O` belongs 6.69%.
For `O=C(NCC(O)c1ccsc1)c1sccc1OC(F)F` (configuration not stated), the cytotoxicity at 10 µM is -16%.
To `Cc1ccccc1N1CCN(CCS(=O)(=O)c2ccc(Br)cc2)CC1` belongs 18.7%; to `COc1ncc(C(F)(F)F)c(C(=O)O)c1Cl`, 16.7%.
As for `CCn1cc(S(=O)(=O)N(C)Cc2c(Br)cnn2CC)c(C)n1`, the figure is 3.3%; as for `CC(C)CN1CCCn2nc(CNC(=O)CCN)cc2C1`, -20.5%.
As for `Cn1c(CCC(=O)N2CCCC3(CNC(=O)O3)C2)nc2cccnc21` (configuration not stated), the figure is 2.3%.
As to `CCC(CNS(C)(=O)=O)Oc1ccccc1F` (configuration not stated), the cytotoxicity at 10 µM is -6%.
To `CCOCC1CN(c2ncccn2)Cc2cnn(CC3CCOCC3)c21` (configuration not stated) belongs 2.97%.
To `CC1c2ncc(Cn3cccn3)n2CCN1c1ncccn1` (configuration not stated) belongs -108%; to `CSCc1noc(CNC(=O)[C@H]2CNC[C@@H](C(=O)N3CCCC3)C2)n1`, 2.79%; to `CC(C)[C@@H]1CN(S(=O)(=O)Cc2ccccc2)C[C@H]1C(=O)O`, -1.05%.
For `Cc1ccc(N2CCCc3sc(C(=O)NCc4ccc(C)o4)nc32)nn1`, the cytotoxicity at 10 µM was 4.93%.
As for `Cc1cnccc1CCNC(=O)Nc1cnc(N(C)C)nc1`, the cytotoxicity at 10 µM stood at 7.75%.
Take `CC(C)Cn1cc(NC(=O)N2CCOC(c3ccccc3)C2)cn1` (configuration not stated): the cytotoxicity at 10 µM stood at 7.59%.
